Test results reported in ChEMBL document CHEMBL1156609, “9-N-Substituted berberine derivatives: stabilization of G-quadruplex DNA and down-regulation of oncogene c-myc” (Bioorg Med Chem, 2008).
Active and inactive are the calls of the source. No cut-off for these calls is given here.

Key:
[1] = Binding affinity to duplex F10T DNA assessed as melting temperature at 2.0 uM by FRET melting assay
[2] = Inhibition of human c-myc G-quadruplex Pu27 DNA amplification at 5.0 uM by PCR-stop assay
Method in brief: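 PCR-stop: Pu27 template with complementary oligomer in 1× PCR buffer, 0.16 mM dNTP, 2.5 U Taq, compound at 1.0, 2.5, 4.0 or 5.0 μM; 94 °C 3 min, then 30 cycles of 94/58/72 °C for 30 s each; products on 15% native PAGE in TBE, silver stained.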

Homo sapiens [3] = species: Homo sapiens; assay: Binding affinity to duplex F10T DNA assessed as change melting temperature at 2.0 uM by FRET melting assay
Homo sapiens [4] = species: Homo sapiens; assay: Binding affinity to human c-myc G-quadruplex Pu18 DNA assessed as change melting temperature at 2.0 uM by FRET melting assay
Method in brief: (§1)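 FRET melting of dual-labelled Pu18 (5'-FAM/3'-TAMRA), 0.2 μM, in 10 mM Tris–HCl pH 7.2 with 0.2 mM KCl, compound 2.0 μM; fluorescence recorded on a real-time PCR instrument; Tm read from melting curves, ΔTm relative to no-compound control.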

[5] = Cytotoxicity against human GLC cells by MTT assay; format: functional, cell-based
Method in brief: (§2)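 MTT cytotoxicity assay against tumour cells; IC50 taken as mean of three independent assays.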

NCI = assay: Cytotoxicity against human NCI cells by MTT assay; format: functional, cell-based
Method in brief: as §2

Homo sapiens [6] = species: Homo sapiens; assay: Binding affinity to human c-myc G-quadruplex Pu18 DNA assessed as melting temperature at 2.0 uM by FRET melting assay
Method in brief: as §1

Homo sapiens [7] = species: Homo sapiens; assay: Induction of G-quadruplex formation in human c-myc Pu27 DNA at 10 uM […] by gel electrophoresis
HL-60 [8] = assay: Antiproliferative activity against human HL60 cells assessed as cell count and viability at 5 to 10 uM; format: functional, cell-based
Method in brief: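 HL60 cells (RPMI-1640, 10% FBS, penicillin/streptomycin, 37 °C, 5% CO2), about 5000 per well, given freshly dissolved compound at 0–10 μM for 4 days, re-dosed at day 5 for a further 4 days; cell count and viability by trypan blue exclusion daily from day 1 to day 8.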

HL-60 [9] = assay: Inhibition of human c-myc gene transcription in HL60 cells at 0.7-1.7 uM after 4 days by RT-PCR; format: functional, cell-based

SMILES	Tm [1] [°C]	IC50 [2] [µM]	ΔTm (Homo sapiens [3]) [°C]	ΔTm (Homo sapiens [4]) [°C]	Tm (Homo sapiens [6]) [°C]	Activity (Homo sapiens [7])	IC50 [5] [µM]	IC50 (NCI) [µM]	Activity (HL-60 [8])	Activity (HL-60 [9])
COc1ccc2cc3[n+](cc2c1NCCN1CCOCC1)CCc1cc2c(cc1-3)OCO2	59	7.1	1	18	72		50	50		
COc1ccc2cc3[n+](cc2c1NCCCN(C)C)CCc1cc2c(cc1-3)OCO2	59	3.3	1	20	74		64	29		
COc1ccc2cc3[n+](cc2c1NCCCN1CCCC1)CCc1cc2c(cc1-3)OCO2	60	2.3	2	25	78		32	22		
COc1ccc2cc3[n+](cc2c1NCCCN1CCOCC1)CCc1cc2c(cc1-3)OCO2	58	4.8	0	17	71		102	85		
COc1ccc2cc3[n+](cc2c1NCCO)CCc1cc2c(cc1-3)OCO2	58	5.5	0	12	66		51	35		
COc1ccc2cc3[n+](cc2c1NCCN(C)C)CCc1cc2c(cc1-3)OCO2	58	3.9	0	19	73		56	36		
COc1ccc2cc3[n+](cc2c1OC)CCc1cc2c(cc1-3)OCO2			2	1	55					

Now from value to molecule, other results behind:

Tm [1] [°C]	IC50 [2] [µM]	ΔTm (Homo sapiens [3]) [°C]	ΔTm (Homo sapiens [4]) [°C]	Tm (Homo sapiens [6]) [°C]	Activity (Homo sapiens [7])	SMILES	IC50 [5] [µM]	IC50 (NCI) [µM]	Activity (HL-60 [8])	Activity (HL-60 [9])
59	3.2	1	24	78		COc1ccc2cc3[n+](cc2c1NCCCN1CCCCC1)CCc1cc2c(cc1-3)OCO2	69	38		
58	4	0	20	74		COc1ccc2cc3[n+](cc2c1NCCN1CCCCC1)CCc1cc2c(cc1-3)OCO2	38	22		
60	2	2	29	83	Active	COc1ccc2cc3[n+](cc2c1NCCCCCCN)CCc1cc2c(cc1-3)OCO2	9	4	Active	Active
59	3.6	1	20	74		COc1ccc2cc3[n+](cc2c1NCCc1ccccc1)CCc1cc2c(cc1-3)OCO2	18	2		
